Laboratory results as given in PubChem BioAssay AID617 (SRMLSC, 2007).

Tested on: E. coli BW25113 ΔtolC growth inhibition, OD615
Test: E. coli ΔtolC antibacterial growth inhibition – strain BW25113 ΔtolC::kan, dose response (AID 617);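 note: growth read after 20 h at 37 °C with compound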
Summary of the method: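 Test system: E. coli BW25113 ΔtolC::kan bacteria | Amount: 1:1000 diluted subculture inoculum | Medium: LB plus kanamycin | Timing: 20 h exposure at 37 °C | Signal: Absorbance at 615 nm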

| Structure (SMILES) | IC50 [µM] |
| --- | --- |
| COc1ccccc1OCCSc1nnnn1-c1ccc(C)cc1 | 18.9 |
| Cc1ccnc(N2CCC(C(=O)Nc3cccc(C(F)(F)F)c3)CC2)n1 | 82.2 |
| c1ccc(CSc2nnc(-c3ccco3)n2Cc2ccccc2)cc1 | 13.8 |
| CCCCC(=O)c1c(O)c2ccccc2oc1=O | 7.48 |
| COc1ccccc1N1CCN(c2nc(C)nc3c2oc2ccccc23)CC1 | 11.4 |
| CC(C)c1ccc(OCc2nc(-c3ccccn3)no2)c(Br)c1 | 14.9 |
| Brc1ccc(CSc2nnc(-c3cnccn3)n2Cc2ccco2)cc1 | 63.4 |
| O=C1c2ccccc2C(=O)N1CCC(c1ccc(F)cc1)c1ccco1 (stereo unspecified) | 13.4 |
| CCCOC(=O)/C(C(N)=NCc1ccccc1)=C(\O)OCCC | 16.4 |
| Cc1c(C(=O)OCCOc2ccccc2)[nH]c2c1C(=O)CCC2 | 3.86 |
| COc1cccc(N2CC(C(=O)Nc3ccc(C(=O)OC(C)C)cc3)CC2=O)c1 (stereo unspecified) | 15 |
| CCOC(=O)C1CCN(C(c2cccnc2)c2c(NC(=O)c3ccco3)sc(C)c2C)CC1 (stereo unspecified) | 13.6 |
| CCCCn1c(O)c(C(CC)=NCCc2ccccc2)c(=O)[nH]c1=O | 14 |
| COc1ccc(C2(O)CC3CCC(C2)N3c2nc(C)cc(C)c2C#N)cc1 (stereo unspecified) | 24.6 |
| Cc1cccc(N2CC(c3nc4ccccc4n3C)CC2=O)c1C (stereo unspecified) | 4.93 |
| COc1ccc(C2(O)CC3CCC(C2)N3c2cc(C)nc(-c3ccccc3)n2)cc1 (stereo unspecified) | 11.7 |
| CCC1CCCCN1C(=O)c1cc(-c2ccc(Cl)c(Cl)c2)on1 (stereo unspecified) | 10.3 |
| COC(=O)c1sccc1NC(=O)c1csc(C)c1 | 23.1 |
| N#Cc1nc(COc2ccccc2F)oc1NCCc1ccccc1 | 16.7 |

| Structure (SMILES) | IC50 [µM] |
| --- | --- |
| Oc1c(CN2CCc3ccccc3C2)cc(Cl)c2cccnc12 | 8.71 |
| C=C(C)COc1ccc(-c2[nH]ncc2Oc2ccccc2OC)c(O)c1 | 5.72 |
| COc1cccc(C(=O)Nc2nnc(-c3cccs3)o2)c1 | 3.87 |
| CCSC1=C(C#N)C(c2ccc(Cl)cc2)C2=C(CCCC2=O)N1 (stereo unspecified) | 8.21 |
| Cc1cc(C)c(C#N)c(SCC(=O)OC2CCCCC2)n1 | 19.1 |
| O=C(CCNc1cc(Cl)cc(Cl)c1)c1ccco1 | 30.9 |
| Cc1cccc(NC(=O)CSc2nnc(-c3cc(C)n(-c4ccccc4)c3C)o2)c1C | 14 |
| Cc1ccc(C)n1-n1c(C)nc2sc3c(c2c1=O)CCCCC3 | 69.2 |
| Cc1cccc(N2C(N)=C(C#N)C(C#N)(C#N)C2c2ccccc2)c1 (stereo unspecified) | 13.3 |
| CCOC(=O)c1c(C)[nH]c(C)c1C(=O)Cn1nnc(-c2ccccc2C)n1 | 5.44 |
| COc1ccc(/C(O)=C2\C(=O)C(=O)N(CC3CCCO3)C2c2cc(OC)ccc2OC)cc1 (stereo unspecified) | 11.8 |
| COc1ccc(-c2[nH]ncc2-c2ccc3c(c2)OCCO3)c(O)c1 | 15.9 |
| Cc1ccc(-c2csc3ncn(-n4c(C)ccc4C)c(=O)c23)o1 | 14.9 |
| Cc1ccc2[nH]c3c(c2c1)CCc1cn[nH]c1-3 | 17.8 |
| CCCCCOC(=O)c1ccc(NC(=O)c2ccco2)cc1 | 6.52 |
| COc1ccc(-n2c(C)nc3c(cnn3-c3ccc(Cl)cc3)c2=O)cc1 | 20.9 |
| Cc1noc(NS(=O)(=O)c2ccc(NC(=O)COc3ccc(Cl)cc3Cl)cc2)c1C | 9.41 |
| C=C(C)COc1ccc(-c2n[nH]c(C)c2-c2ccccc2OC)c(O)c1 | 13.6 |
| Cc1nc2nc(-c3ccco3)[nH]n2c(=O)c1Cc1ccccc1 | 5.98 |

| Structure (SMILES) | IC50 [µM] |
| --- | --- |
| CSCc1nnc(NC(=O)c2ccc(S(=O)(=O)N(CC(C)C)CC(C)C)cc2)o1 | 0.3 |
| N#Cc1nc(Cc2cccc3ccccc23)oc1NCCCn1ccnc1 | 24.2 |
| Cc1nc2c(-c3ccccc3)c(C)[nH]n2c(=O)c1Cl | 3.59 |
| COC(=O)c1[nH]c2cccc(OC)c2c1NC(=O)CN1CC2(C)CC1CC(C)(C)C2 (stereo unspecified) | 38.8 |
| CCOc1ccccc1N1CCN(C(=O)Nc2ccc(F)c(Cl)c2)CC1 | 10.2 |
| COc1cc2cc(C(c3nnnn3C3CCCCC3)N(C)C3CCCCC3)c(=O)[nH]c2cc1OC (stereo unspecified) | 9.71 |
| Cc1nn(Cc2ccc(C(=O)N3c4ccc(F)cc4CCC3C)o2)c(C)c1Br (stereo unspecified) | 9.71 |
| CS(=O)(=O)N(Cc1nc2sc3c(c2c(=O)[nH]1)CCCC3)C1CCCCC1 | 8.1 |
| COC(=O)CSc1nc(N2CCCCC2)c2c(c1C#N)CCCC2 | 12.6 |
| COC(=O)c1ccc(/C(O)=C(\C#N)c2nc3ccccc3s2)cc1 | 2.51 |
| O=C(Nc1cccc(Cl)c1)Nc1nccs1 | 11 |
| COc1ccccc1C(=O)Nc1nnc(-c2ccc3c(c2)CCCC3)o1 | 6.32 |
| Clc1ccc(COC(Cn2ccnc2)c2ccc(Cl)cc2Cl)c(Cl)c1 (stereo unspecified) | 3.22 |
| Cn1nc(-c2ccc(N3CCOCC3)c(NC(=O)COc3ccccc3)c2)c2ccccc2c1=O | 8.7 |
| Brc1ccc(-c2nc(-c3ccccc3)no2)o1 | 30.1 |
| CCN(C(=O)c1cc2cc3ccc(C)cc3nc2o1)c1ccc(OC)cc1 | 19 |
| Cc1ccc(C(c2nnnn2CCc2ccccc2)N2CCSCC2)cc1 (stereo unspecified) | 30.9 |
| COc1cccc(-c2cc(C(=O)N3CCc4ccccc4C3)no2)c1 | 8.69 |
